# Test results reported in ChEMBL document CHEMBL1122774, “Tri- and tetrapeptide analogues of kinins as potential renal vasodilators” (J Med Chem, 1984).
# Square brackets hold non-standard residues; d marks the D form. Peptide text beside a SMILES is read from it. * marks the point of attachment. ξ: configuration not given here. Butanoyl(4-(4-HOPh)) = O=C(CCCc1ccc(O)cc1)*; ξαMeY = CC(N)(Cc1ccc(O)cc1)C(=O)O
# What was measured:
# Canis familiaris [1] = assay: In vivo percent change in canine mean arterial blood pressure (MABP) at 3 ug/Kg/min.; type: functional, Canis lupus familiaris
# Method in brief: (§1)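 Primary screen in anesthetized dogs (7-17 kg). Drug infused separately at 3, 30 and 300 µg/(kg min), each infusion lasting 5 min, at about 15-min intervals. Read-outs are renal blood flow, mean arterial blood pressure, heart rate, and RVR (MABP / mean RBF), as percent change. Significance thresholds are defined per number of dogs; n = 1-3 dogs.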
# Canis familiaris [2] = assay: In vivo percent change in canine renal blood flow (RBF) at 30 ug/Kg/min.; type: functional, Canis lupus familiaris, Kidney; method in brief: as §1
# Canis familiaris [3] = assay: In vivo percent change in canine mean arterial blood pressure (MABP) at 300 ug/Kg/min.; type: functional, Canis lupus familiaris; method in brief: as §1
# Canis familiaris [4] = assay: In vivo percent change in canine heart rate at 300 ug/Kg/min.; type: functional, Canis lupus familiaris; method in brief: as §1
# Canis familiaris [5] = assay: Renal vasodilator activity in anesthetized dogs and percent change in renal vascular resistance (RVR) was determined at 30 ug/Kg/min; type: functional, Canis lupus familiaris; method in brief: as §1
# Canis familiaris [6] = assay: In vivo percent change in canine renal blood flow (RBF) at 3 ug/Kg/min.; type: functional, Canis lupus familiaris, Kidney; method in brief: as §1
# Canis familiaris [7] = assay: In vivo percent change in canine renal vascular resistance (RVR) at 300 ug/Kg/min.; type: functional, Canis lupus familiaris; method in brief: as §1
# Canis familiaris [8] = assay: In vivo percent change in canine mean arterial blood pressure (MABP) at 30 ug/Kg/min.; type: functional, Canis lupus familiaris; method in brief: as §1
# Canis familiaris [9] = assay: In vivo percent change in canine heart rate at 30 ug/Kg/min.; type: functional, Canis lupus familiaris; method in brief: as §1
# Canis familiaris [10] = assay: In vivo percent change in canine renal vascular resistance (RVR) at 3 ug/Kg/min.; type: functional, Canis lupus familiaris; method in brief: as §1
# Canis familiaris [11] = assay: In vivo percent change in canine heart rate at 3 ug/Kg/min.; type: functional, Canis lupus familiaris; method in brief: as §1
# Canis familiaris [12] = assay: In vivo percent change in canine renal blood flow (RBF) at 300 ug/Kg/min.; type: functional, Canis lupus familiaris, Kidney; method in brief: as §1
# [13] = Ratio of ED30 of iliac vascular resistant (IVR) to the ED15 of RVR (renal vascular resistance); type: functional
# Method in brief: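 Anesthetized dogs in the secondary cumulative-infusion protocol, each dose level 5 min. Selectivity ratio is the dose giving a 30% change in iliac vascular resistance divided by the RVR ED15, the cumulative dose decreasing renal vascular resistance by 15%.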
# [14] = Ratio of ED20 of MABP (mean arterial blood pressure) to the ED15 of RVR ( renal vascular resistance).; type: functional
# Method in brief: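 Anesthetized dogs in the secondary cumulative-infusion protocol, each dose level 5 min. Selectivity ratio is the dose giving a 20% change in mean arterial blood pressure divided by the cumulative dose lowering renal vascular resistance 15% (RVR ED15).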
# Canis familiaris [15] = assay: In vivo percent change in canine renal vascular resistance (RVR) at 30 ug/Kg/min.; type: functional, Canis lupus familiaris; method in brief: as §1
# [16] = Average max percent decrease in RVR (renal vascular resistance) was determined.
# Method in brief: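 Secondary protocol in anesthetized dogs. Drug given as iv infusion at progressively increasing rates, each dose level for 5 min. The maximum effect is taken as the largest percent decrease in renal vascular resistance (RVR) reached with the compound. RVR is calculated as mean arterial blood pressure / mean renal blood flow.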
# Canis familiaris [17] = assay: Renal vasodilator activity in anesthetized dogs and percent change in mean arterial blood pressure (MABP) was determined at 3 ug/Kg/min; type: functional, Canis lupus familiaris; method in brief: as §1
# Canis familiaris [18] = assay: Compound was evaluated for renal vasodilator activity and represented as ED15 (intravenous administration); type: functional; conditions: Canis lupus familiaris
# Method in brief: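 Secondary protocol in anesthetized dogs with iv infusion at progressively increasing rates, each level infused 5 min. Potency is the cumulative dose (µg/kg) that lowered renal vascular resistance (MABP / mean RBF) by 15%. Minimum change needed for significance (p = 0.95) is 16% for RVR.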
# Canis familiaris [19] = assay: In vivo percent change in renal blood flow at 30 ug/Kg/min.; type: functional, Canis lupus familiaris, Kidney; method in brief: as §1
# Canis familiaris [20] = assay: Renal vasodilator activity in anesthetized dogs and percent change in heart rate (HR) was determined at 300 ug/kg min; type: functional, Canis lupus familiaris; method in brief: as §1
# Canis familiaris [21] = assay: Renal vasodilator activity in anesthetized dogs and percent change in renal blood flow (RBF) was determined at 3 ug/kg min; type: functional, Canis lupus familiaris, Kidney; method in brief: as §1
# Canis familiaris [22] = assay: Renal vasodilator activity in anesthetized dogs and percent change in mean arterial blood pressure (MABP) was determined at 300 ug/kg min; type: functional, Canis lupus familiaris; method in brief: as §1
# Canis familiaris [23] = assay: Renal vasodilator activity in anesthetized dogs and percent change in renal vascular resistance (RVR) was determined at 30 ug/kg min; type: functional, Canis lupus familiaris; method in brief: as §1
# Canis familiaris [24] = assay: Renal vasodilator activity in anesthetized dogs and percent change in heart rate (HR) was determined at 30 ug/kg min; type: functional, Canis lupus familiaris; method in brief: as §1
# Canis familiaris [25] = assay: Renal vasodilator activity in anesthetized dogs and percent change in renal vascular resistance (RVR) was determined at 3 ug/kg min; type: functional, Canis lupus familiaris; method in brief: as §1
# Canis familiaris [26] = assay: Renal vasodilator activity in anesthetized dogs and percent change in renal blood flow (RBF) was determined at 30 ug/kg min; type: functional, Canis lupus familiaris, Kidney; method in brief: as §1
# Canis familiaris [27] = assay: Renal vasodilator activity in anesthetized dogs and percent change in mean arterial blood pressure (MABP) was determined at 30 ug/kg min; type: functional, Canis lupus familiaris; method in brief: as §1
# Canis familiaris [28] = assay: Renal vasodilator activity in anesthetized dogs and percent change in heart rate (HR) was determined at 3 ug/kg min; type: functional, Canis lupus familiaris; method in brief: as §1
# Canis familiaris [29] = assay: Renal vasodilator activity in anesthetized dogs and percent change in renal vascular resistance (RVR) was determined at 300 ug/kg min; type: functional, Canis lupus familiaris; method in brief: as §1
# Canis familiaris [30] = assay: Renal vasodilator activity in anesthetized dogs and percent change in mean arterial blood pressure (MABP) was determined at 3 ug/kg min; type: functional, Canis lupus familiaris; method in brief: as §1
# Canis familiaris [31] = assay: Renal vasodilator activity in anesthetized dogs and percent change in renal blood flow (RBF) was determined at 300 ug/kg min; type: functional, Canis lupus familiaris, Kidney; method in brief: as §1
Decrease [16] [%],Molecule,Change (Canis familiaris [1]) [%],Change (Canis familiaris [2]) [%],Change (Canis familiaris [3]) [%],Change (Canis familiaris [4]) [%],Change (Canis familiaris [5]) [%],Change (Canis familiaris [6]) [%],Change (Canis familiaris [7]) [%],Change (Canis familiaris [8]) [%],Change (Canis familiaris [9]) [%],Change (Canis familiaris [10]) [%],Change (Canis familiaris [11]) [%],Change (Canis familiaris [12]) [%],Change (Canis familiaris [17]) [%],Change (Canis familiaris [19]) [%],further results
–,O=C(NCC(=O)N1CCC[C@H]1C(=O)O)[C@H](Cc1ccccc1)NC(=O)[C@@H]1CCCN1C(=O)CCCc1ccc(O)cc1 ({Butanoyl(4-(4-HOPh))}-PFGP-OH),-2,-43,-1.5,1.5,74.5,2.5,-8.5,-1,-1.5,-4.5,-2.5,7,–,–,–
19,CC(Cc1ccccc1)(NC(=O)[C@@H]1CCCN1C(=O)CC12CC3CC(CC(C3)C1)C2)C(=O)N[C@@H](CCCN=C(N)N)C(=O)O (stereo partly drawn),–,0.5,3,2,–,13,21.5,1,0.5,-11.5,3.5,-14,-0.5,–,Ratio [13]: 0; Ratio [14]: >84; Change (Canis familiaris [15]): -0.5%; ED15 (Canis familiaris [18]): 0.072 mg/kg
–,CC(CN[C@@H](CCCN=C(N)N)C(=O)O)(Cc1ccccc1)NC(=O)[C@@H]1CCCN1C(=O)CCCc1ccccc1 (stereo partly drawn),–,–,8,-23,-9,11,-4,0,-7,-12,0,4,-2,10,–
21,H-FSPFR-OH [listing 1 of 2 here],–,–,–,–,–,–,–,–,–,–,–,–,–,–,–
–,CC(Cc1ccccc1)(NC(=O)[C@@H]1CCCN1C(=O)CCCc1ccccc1)C(=O)NCCCN.Cl (stereo partly drawn),–,–,-3.5,0.5,-6,4,-11.5,-0.5,0.3,-3.5,-1.5,10,0,5.5,–
–,H-FSPFR-OH [listing 2 of 2 here],–,–,–,–,–,–,–,–,–,–,–,–,–,–,Change (Canis familiaris [20]): 4.8%; Ratio [13]: > 1160; Ratio [14]: >1158; Change (Canis familiaris [21]): 3%; Change (Canis familiaris [22]): -5.7%; Change (Canis familiaris [23]): -5.1%; Change (Canis familiaris [24]): 0%; Change (Canis familiaris [25]): -3.8%; Change (Canis familiaris [26]): 6.5%; Change (Canis familiaris [27]): 0.5%; Change (Canis familiaris [28]): 0.8%; Change (Canis familiaris [29]): -24.8%; Change (Canis familiaris [30]): -1.2%; ED15 (Canis familiaris [18]): 0.0052 mg/kg; Change (Canis familiaris [31]): 26.2%
–,Cl.Cl.NCCCNC(=O)[C@H](Cc1ccccc1)NC(=O)[C@@H]1CCCN1,-0.5,5,-3.5,-1,–,3.5,-9,0,-1,-3,-1.5,6.5,–,–,Change (Canis familiaris [15]): -5%
13,CC(Cc1ccc(O)cc1)(NC(=O)[C@@H]1CCCN1C(=O)CCCc1ccc(O)cc1)C(=O)NCC(=O)N1CCC[C@H]1C(=O)O (stereo partly drawn) ({Butanoyl(4-(4-HOPh))}-P[ξαMeY]GP-OH),-2,–,3,-1.5,-0.5,4,-5.9,1,0,-6,-7,9,–,0.5,–
